Reference: ChEMBL document CHEMBL1139609, “In pursuit of alpha4beta2 nicotinic receptor partial agonists for smoking cessation: carbon analogs of (-)-cytisine” (Bioorg Med Chem Lett, 2005)

Columns and labels:
[1] = biological target: Neuronal acetylcholine receptor; alpha4/beta2 (Homo sapiens, UniProt P17787+P43681); test: Binding affinity against nicotinic acetylcholine receptor alpha4-beta2 in human HEK293 cells using [3H]- nicotine as radioligand; format: cell-based
[2] = biological target: Neuronal acetylcholine receptor; alpha4/beta2 (Rattus norvegicus, UniProt P09483+P12390); test: Inhibition of [3H]-nicotine binding to nicotinic acetylcholine receptor alpha4-beta2 in rat cortex
[3] = biological target: Neuronal acetylcholine receptor subunit alpha-7 (Homo sapiens, UniProt P36544); test: Inhibition of [3H]alpha-bungarotoxin binding to nicotinic acetylcholine receptor alpha7 of IMR32 cells; format: cell-based, IMR-32
[4] = biological target: Neuronal acetylcholine receptor; alpha3/beta4 (Homo sapiens, UniProt P30926+P32297); test: Inhibition of [3H]epibatidine binding to nicotinic acetylcholine receptor alpha3-beta4 of IMR32 cells; format: cell-based, IMR-32
How it was run: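 Displacement of [3H]epibatidine binding in IMR32 cells, taken as the α3β4 nAChR site.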

[5] = Inhibition of [3H]alpha-bungarotoxin binding to nicotinic acetylcholine receptor alpha-1-beta-1-delta-gamma of electroplax; set-up: species or system pisces

Chain of Neuronal acetylcholine receptor; alpha3/beta4 (P30926 whole entry): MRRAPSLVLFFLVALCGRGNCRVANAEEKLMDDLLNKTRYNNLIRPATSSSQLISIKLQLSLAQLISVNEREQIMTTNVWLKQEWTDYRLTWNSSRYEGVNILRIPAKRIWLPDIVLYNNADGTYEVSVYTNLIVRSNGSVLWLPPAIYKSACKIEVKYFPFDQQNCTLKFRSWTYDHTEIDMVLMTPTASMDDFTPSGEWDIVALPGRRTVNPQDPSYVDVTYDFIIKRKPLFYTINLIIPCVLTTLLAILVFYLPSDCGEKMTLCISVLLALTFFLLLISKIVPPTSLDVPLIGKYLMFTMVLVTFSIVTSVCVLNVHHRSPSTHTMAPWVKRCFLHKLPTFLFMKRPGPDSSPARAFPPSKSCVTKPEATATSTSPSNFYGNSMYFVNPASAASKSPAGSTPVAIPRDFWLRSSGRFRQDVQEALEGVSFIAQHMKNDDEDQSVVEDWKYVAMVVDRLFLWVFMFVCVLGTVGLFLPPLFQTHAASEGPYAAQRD
Chain of Neuronal acetylcholine receptor; alpha3/beta4 (P32297 whole entry): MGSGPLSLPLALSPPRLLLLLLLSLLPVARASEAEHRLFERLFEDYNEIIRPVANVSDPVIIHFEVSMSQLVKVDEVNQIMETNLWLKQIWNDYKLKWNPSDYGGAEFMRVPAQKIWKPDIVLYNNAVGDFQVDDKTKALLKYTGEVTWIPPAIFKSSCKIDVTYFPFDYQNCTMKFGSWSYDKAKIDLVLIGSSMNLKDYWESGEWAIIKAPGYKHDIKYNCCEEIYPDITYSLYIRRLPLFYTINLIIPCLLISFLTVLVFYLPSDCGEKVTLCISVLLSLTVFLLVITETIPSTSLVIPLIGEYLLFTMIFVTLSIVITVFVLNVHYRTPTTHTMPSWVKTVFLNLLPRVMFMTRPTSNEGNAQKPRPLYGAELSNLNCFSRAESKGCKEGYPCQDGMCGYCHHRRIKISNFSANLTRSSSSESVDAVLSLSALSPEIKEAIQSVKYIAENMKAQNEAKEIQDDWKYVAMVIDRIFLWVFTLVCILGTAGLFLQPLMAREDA
Chain of Neuronal acetylcholine receptor; alpha4/beta2 (Homo sapiens, UniProt P17787+P43681) (P17787 whole entry): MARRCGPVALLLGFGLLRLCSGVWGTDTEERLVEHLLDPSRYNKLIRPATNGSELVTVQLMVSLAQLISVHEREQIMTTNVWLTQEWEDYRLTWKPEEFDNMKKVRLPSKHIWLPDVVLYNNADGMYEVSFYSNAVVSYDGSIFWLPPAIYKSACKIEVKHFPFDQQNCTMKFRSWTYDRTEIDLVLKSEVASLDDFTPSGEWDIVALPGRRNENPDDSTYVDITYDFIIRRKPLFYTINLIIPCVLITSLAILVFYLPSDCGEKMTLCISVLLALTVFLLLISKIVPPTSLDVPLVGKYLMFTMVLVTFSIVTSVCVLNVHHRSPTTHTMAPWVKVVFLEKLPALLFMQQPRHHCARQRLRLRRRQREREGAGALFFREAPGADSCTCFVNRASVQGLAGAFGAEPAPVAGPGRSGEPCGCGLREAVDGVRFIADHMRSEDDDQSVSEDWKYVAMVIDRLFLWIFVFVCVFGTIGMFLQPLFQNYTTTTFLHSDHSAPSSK
Chain of Neuronal acetylcholine receptor; alpha4/beta2 (Homo sapiens, UniProt P17787+P43681) (P43681 whole entry): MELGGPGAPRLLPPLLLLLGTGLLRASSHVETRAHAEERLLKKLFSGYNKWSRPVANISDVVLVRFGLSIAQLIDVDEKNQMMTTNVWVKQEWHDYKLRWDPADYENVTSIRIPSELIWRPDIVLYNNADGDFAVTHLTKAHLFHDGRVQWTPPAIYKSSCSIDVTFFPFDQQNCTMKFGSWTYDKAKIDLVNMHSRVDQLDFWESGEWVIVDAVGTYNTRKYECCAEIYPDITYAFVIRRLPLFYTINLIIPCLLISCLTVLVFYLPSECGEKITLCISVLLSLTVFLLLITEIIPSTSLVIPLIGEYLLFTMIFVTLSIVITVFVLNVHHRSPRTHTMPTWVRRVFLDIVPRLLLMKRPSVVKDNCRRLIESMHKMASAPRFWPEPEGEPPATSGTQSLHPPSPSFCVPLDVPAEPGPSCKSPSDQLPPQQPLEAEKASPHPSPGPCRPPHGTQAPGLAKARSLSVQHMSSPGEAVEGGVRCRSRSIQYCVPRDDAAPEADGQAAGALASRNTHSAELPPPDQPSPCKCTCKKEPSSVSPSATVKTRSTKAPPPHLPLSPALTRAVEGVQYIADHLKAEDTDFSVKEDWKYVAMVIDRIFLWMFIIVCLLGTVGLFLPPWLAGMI
Chain of Neuronal acetylcholine receptor; alpha4/beta2 (Rattus norvegicus, UniProt P09483+P12390) (P09483 whole entry): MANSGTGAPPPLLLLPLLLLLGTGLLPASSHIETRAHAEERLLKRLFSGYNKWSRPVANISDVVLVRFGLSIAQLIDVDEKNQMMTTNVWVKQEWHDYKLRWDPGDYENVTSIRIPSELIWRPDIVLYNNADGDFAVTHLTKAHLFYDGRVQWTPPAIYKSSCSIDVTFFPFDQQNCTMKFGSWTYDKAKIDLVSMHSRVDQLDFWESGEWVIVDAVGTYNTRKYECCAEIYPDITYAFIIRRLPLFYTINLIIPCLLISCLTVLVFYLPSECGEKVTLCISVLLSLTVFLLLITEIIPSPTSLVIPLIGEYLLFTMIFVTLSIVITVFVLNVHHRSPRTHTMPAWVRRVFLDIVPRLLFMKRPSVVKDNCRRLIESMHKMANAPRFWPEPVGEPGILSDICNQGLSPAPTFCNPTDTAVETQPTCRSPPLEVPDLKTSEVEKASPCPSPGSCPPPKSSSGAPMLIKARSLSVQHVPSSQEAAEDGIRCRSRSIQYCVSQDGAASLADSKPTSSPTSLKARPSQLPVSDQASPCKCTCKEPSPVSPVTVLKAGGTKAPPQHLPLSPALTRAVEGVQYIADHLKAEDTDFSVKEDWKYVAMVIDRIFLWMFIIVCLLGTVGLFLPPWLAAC
Chain of Neuronal acetylcholine receptor; alpha4/beta2 (Rattus norvegicus, UniProt P09483+P12390) (P12390 whole entry): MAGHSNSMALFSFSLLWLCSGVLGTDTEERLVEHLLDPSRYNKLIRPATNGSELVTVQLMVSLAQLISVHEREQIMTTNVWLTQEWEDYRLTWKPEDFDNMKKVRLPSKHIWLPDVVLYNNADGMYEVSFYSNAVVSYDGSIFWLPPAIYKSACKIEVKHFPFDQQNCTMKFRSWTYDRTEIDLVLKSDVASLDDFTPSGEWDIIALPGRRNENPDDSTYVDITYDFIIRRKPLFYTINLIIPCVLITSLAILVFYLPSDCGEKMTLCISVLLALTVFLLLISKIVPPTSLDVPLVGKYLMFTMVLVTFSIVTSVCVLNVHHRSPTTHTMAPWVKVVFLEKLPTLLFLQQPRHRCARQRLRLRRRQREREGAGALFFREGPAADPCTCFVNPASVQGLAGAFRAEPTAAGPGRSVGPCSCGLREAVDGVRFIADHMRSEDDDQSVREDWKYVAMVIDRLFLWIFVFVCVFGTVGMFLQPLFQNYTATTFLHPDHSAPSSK
Chain of Neuronal acetylcholine receptor subunit alpha-7 (P36544 whole entry): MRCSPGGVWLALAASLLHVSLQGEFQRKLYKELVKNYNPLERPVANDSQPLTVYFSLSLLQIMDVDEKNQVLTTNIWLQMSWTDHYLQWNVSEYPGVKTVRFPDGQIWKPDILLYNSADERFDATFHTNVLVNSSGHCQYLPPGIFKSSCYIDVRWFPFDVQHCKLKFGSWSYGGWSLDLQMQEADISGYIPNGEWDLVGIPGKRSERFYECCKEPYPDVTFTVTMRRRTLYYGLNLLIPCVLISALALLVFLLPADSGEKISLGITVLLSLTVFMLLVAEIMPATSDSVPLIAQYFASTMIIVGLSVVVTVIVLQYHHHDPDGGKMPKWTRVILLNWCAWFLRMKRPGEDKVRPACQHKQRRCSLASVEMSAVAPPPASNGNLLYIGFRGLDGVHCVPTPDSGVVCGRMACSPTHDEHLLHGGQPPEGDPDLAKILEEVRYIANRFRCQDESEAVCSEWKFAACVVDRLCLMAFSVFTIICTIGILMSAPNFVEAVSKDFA

| SMILES | Ki [1] [nM] | further results |
| --- | --- | --- |
| COc1ccc2c(c1)CC1CNCC2C1 (stereo unspecified) | 1.4 | Ki [2]: 3.2 nM; Ki [3]: 2400 nM; Ki [4]: 810 nM |
| COc1ccc(-c2ccc3c(c2)CC2CNCC3C2)cc1 (stereo unspecified) | 370 | – |
| FC(F)Oc1ccc2c(c1)CC1CNCC2C1 (stereo unspecified) | 7 | Ki [3]: 1700 nM |
| FC(F)(F)c1ccc(-c2ccc3c(c2)CC2CNCC3C2)cc1 (stereo unspecified) | 200 | – |
| c1ccc(-c2ccc3c(c2)CC2CNCC3C2)cc1 (stereo unspecified) | > 500 | – |
| COc1ccc2c(c1O)CC1CNCC2C1 (stereo unspecified) | 13 | – |
| Oc1cccc2c1CC1CNCC2C1 (stereo unspecified) | 2.9 | – |
| c1cncc(-c2ccc3c(c2)CC2CNCC3C2)c1 (stereo unspecified) | > 500 | – |
| COc1ccc2c(c1)C1CNCC(C2)C1 (stereo unspecified) | – | Ki [2]: 90 nM |
| O=c1oc2ccc3c(c2o1)CC1CNCC3C1 (stereo unspecified) | > 500 | – |
| O=[N+]([O-])c1ccc2c(c1)C1CNCC(C2)C1 (stereo unspecified) | 6.5 | Ki [4]: 980 nM |
| O=[N+]([O-])c1ccc2c(c1)CC1CNCC2C1 (stereo unspecified) | 4.9 | Ki [4]: 340 nM |
| COC(=O)c1ccc2c(c1)CC1CNCC2C1 (stereo unspecified) | 34 | – |
| Fc1ccc2c(c1)CC1CNCC2C1 (stereo unspecified) | 2 | Ki [3]: 350 nM; Ki [4]: 710 nM |
| Fc1cccc2c1CC1CNCC2C1 (stereo unspecified) | 6.5 | Ki [3]: 830 nM |
| CC(C)(O)c1ccc2c(c1)CC1CNCC2C1 (stereo unspecified) | 264 | – |
| COc1cccc2c1CC1CNCC2C1 (stereo unspecified) | > 500 | – |
| Nc1cccc(-c2ccc3c(c2)CC2CNCC3C2)c1 (stereo unspecified) | > 500 | – |
| CC(C)c1ccc2c(c1)CC1CNCC2C1 (stereo unspecified) | 72 | – |
| CCOc1ccc2c(c1)CC1CNCC2C1 (stereo unspecified) | 13 | – |
| Oc1ccc2c(c1)C1CNCC(C2)C1 (stereo unspecified) | – | Ki [2]: 75 nM |
| O=[N+]([O-])c1cccc2c1C1CNCC(C2)C1 (stereo unspecified) | 14 | – |
| Fc1ccc2c(c1F)CC1CNCC2C1 (stereo unspecified) | 0.44 | Ki [5]: 3000 nM; Ki [3]: 520 nM; Ki [4]: 810 nM |
| NC(=O)COc1ccc2c(c1)CC1CNCC2C1 (stereo unspecified) | > 500 | – |
| c1ccc2c(c1)CC1CNCC2C1 (stereo unspecified) | 34 | Ki [2]: 65 nM |
| c1cc2c(c3c1CC1CNCC3C1)OCO2 (stereo unspecified) | 5.7 | Ki [5]: 4500 nM; Ki [3]: 5100 nM; Ki [4]: 1900 nM |
| Oc1ccc2c(c1)CC1CNCC2C1 (stereo unspecified) | 90 | – |
| O=c1cccc2n1C[C@@H]1CNC[C@H]2C1 [CYTISINICLINE] | 0.23 | Ki [5]: 250 nM; Ki [3]: 4200 nM |
